“Also recorded” adds a separate entry of the source.
Tests used:
[1] = molecular target: T1, recombinantly produced FP2 (Plasmodium falciparum, UniProt Q8I6U4); assay: Kinetics of substrate turnover inhibition; format: biochemical, P. falciparum
T1 sequence (Q8I6U4 244-484): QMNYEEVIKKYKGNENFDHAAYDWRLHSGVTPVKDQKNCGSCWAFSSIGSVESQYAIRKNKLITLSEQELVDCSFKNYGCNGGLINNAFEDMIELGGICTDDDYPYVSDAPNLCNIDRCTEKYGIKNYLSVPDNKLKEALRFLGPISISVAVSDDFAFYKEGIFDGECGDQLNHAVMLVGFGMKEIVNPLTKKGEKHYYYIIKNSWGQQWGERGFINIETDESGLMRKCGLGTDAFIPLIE
Outline: (§1)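 Fluorescence (ex 350 nm, em 460 nm) was followed for 2 hr at several inhibitor concentrations. Turnover relative to DMSO controls (v/v0) was fitted to an irreversible inhibition model; ki = kobs/[I].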

[2] = system: cathepsins B, H, S, and Z; format: cell-based; conditions: mouse macrophages, 5 µM
Outline: (§2)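 Bone marrow-derived mouse macrophages were preincubated with 0.5 or 5 µM test compound. Residual protease activity was then read in protein extracts by labelling with either a broad papain-like cysteine protease activity-based probe (cathepsins) or a proteasome-specific activity-based probe (proteasome).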

FP1 [3] = molecular target: T2, FP1 (Plasmodium falciparum, UniProt P25805); assay: Falcipain inhibition in living parasites; format: cell-based, P. falciparum
T2 sequence (P25805 333-569): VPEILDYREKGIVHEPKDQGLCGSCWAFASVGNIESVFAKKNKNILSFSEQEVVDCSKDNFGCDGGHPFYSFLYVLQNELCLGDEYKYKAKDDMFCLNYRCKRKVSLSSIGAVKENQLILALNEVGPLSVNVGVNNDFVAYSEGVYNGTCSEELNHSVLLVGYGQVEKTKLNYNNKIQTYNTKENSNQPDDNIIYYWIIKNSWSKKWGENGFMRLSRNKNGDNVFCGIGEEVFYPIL

FP2, FP2′, and FP3 = assay: Competitive ABPP with Cy5-DCG-04 in parasite lysates; format: biochemical, P. falciparum; conditions: D10 lysates, 30 min preincubation, 1 µM Cy5-DCG-04 1 hr
DPAP3 = assay: Competitive ABPP with DPAP activity-based probe FY01; format: biochemical, P. falciparum; conditions: competitive ABPP with FY01, Figure S3
DPAP1 = molecular target: T3, DPAP1 (Plasmodium falciparum, UniProt Q8IIJ9); assay: Competitive ABPP with Cy5-DCG-04, DPAP1 labeling; format: cell-based, P. falciparum
T3 sequence (Q8IIJ9 370-599 limits assumed): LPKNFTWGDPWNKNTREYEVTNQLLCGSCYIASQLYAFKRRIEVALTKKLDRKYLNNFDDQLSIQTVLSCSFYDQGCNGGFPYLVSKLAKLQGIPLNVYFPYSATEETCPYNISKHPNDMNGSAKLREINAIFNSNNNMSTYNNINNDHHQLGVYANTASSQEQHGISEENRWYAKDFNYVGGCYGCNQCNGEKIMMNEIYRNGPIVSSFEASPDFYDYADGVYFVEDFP
T3 sequence (Q8IIJ9 600-700 limits assumed): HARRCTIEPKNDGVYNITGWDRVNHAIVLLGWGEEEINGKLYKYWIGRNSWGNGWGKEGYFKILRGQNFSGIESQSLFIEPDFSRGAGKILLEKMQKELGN
T3 sequence (Q8IIJ9 28-209 limits assumed): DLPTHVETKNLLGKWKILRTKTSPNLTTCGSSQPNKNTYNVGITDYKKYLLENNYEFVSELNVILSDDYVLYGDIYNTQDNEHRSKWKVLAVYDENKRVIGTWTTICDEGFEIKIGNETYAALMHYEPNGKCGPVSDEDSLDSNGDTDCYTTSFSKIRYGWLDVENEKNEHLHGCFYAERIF
Outline: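 A P. falciparum culture at 20% parasitemia and 2% hematocrit was exposed to graded test compound for 1 hr. Aliquots were lysed with 0.15% saponin in PBS. Parasite pellets were labelled for 1 hr with 1 µM Cy5-DCG04 in acetate buffer containing 1% NP40. After SDS-PAGE, DPAP1 band fluorescence was quantified and fitted to a sigmoidal dose-response curve to give IC50.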

[4] = system: proteins in the 28 kDa region (food vacuole falcipains); assay: Labeling of intact schizonts with rhodamine probes; format: cell-based, P. falciparum; conditions: pretreatment with 10 µM nonfluorescent compound, then 10 µM RhSym4 1 hr
Outline: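 Purified schizonts were pretreated with 10 µM nonfluorescent competitor or DMSO. They were then incubated 1 hr with 10 µM rhodamine-tagged probe in PBS. Samples were boiled in loading buffer, proteins resolved by SDS-PAGE, and labelled bands detected by flatbed fluorescence scanning.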

FP1 [5] = molecular target: T2, FP1; assay: Competitive ABPP with Cy5-DCG-04 in parasite lysates; format: biochemical, P. falciparum; conditions: D10 lysates, 30 min preincubation, 1 µM Cy5-DCG-04 1 hr
Outline: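 Trophozoites were harvested 36 hr post-invasion, freed from RBCs with saponin, and extracted in PBS with 1% NP40. Soluble lysate was diluted 1:10 in acetate buffer (50 mM sodium acetate, 5 mM MgCl2, 5 mM DTT) and pretreated 30 min with test compound over a concentration range. Then 1 µM Cy5-DCG04 was added for 1 hr. Reactions were boiled in loading buffer, resolved by SDS-PAGE, and scanned for in-gel fluorescence.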

[6] = system: P. falciparum ring stage parasites (food vacuole); assay: Phenotypic characterization of treated ring stage parasites; format: cell-based; conditions: 24 hr, Giemsa smears
Outline: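 Synchronized ring-stage cultures (2% parasitemia) were treated with a range of test compound concentrations or DMSO for 24 hr. Morphology was then examined on Giemsa-stained thin blood smears, and the food vacuole defect was scored as enlargement of this acidic organelle.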

[7] = system: P. falciparum D10 parasites; assay: P. falciparum replication assay; format: cell-based
red blood cells (RBCs) = conditions: even at the highest tested concentrations (>25 µM); ref Conroy et al., 2010; cited from earlier work
cathepsin L = cathepsin L (Mus musculus, UniProt P06797); format: cell-based; conditions: mouse macrophages, 0.5 µM
Chain of cathepsin L (P06797 114-334): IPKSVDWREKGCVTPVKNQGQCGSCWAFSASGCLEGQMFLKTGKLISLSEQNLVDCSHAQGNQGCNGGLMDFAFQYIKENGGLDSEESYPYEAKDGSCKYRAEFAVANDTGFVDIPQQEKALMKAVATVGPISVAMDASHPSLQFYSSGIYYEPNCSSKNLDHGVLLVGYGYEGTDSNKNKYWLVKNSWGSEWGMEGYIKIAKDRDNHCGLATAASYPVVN
Outline: as §2

proteasome = format: cell-based; conditions: mouse macrophages preincubated with 0.5 µM and 5 µM
Outline: as §2

[8] = molecular target: T4, recombinantly produced FP3 (Plasmodium falciparum, UniProt Q8IIL0); assay: Kinetics of substrate turnover inhibition; format: biochemical, P. falciparum
T4 sequence (Q8IIL0 243-492): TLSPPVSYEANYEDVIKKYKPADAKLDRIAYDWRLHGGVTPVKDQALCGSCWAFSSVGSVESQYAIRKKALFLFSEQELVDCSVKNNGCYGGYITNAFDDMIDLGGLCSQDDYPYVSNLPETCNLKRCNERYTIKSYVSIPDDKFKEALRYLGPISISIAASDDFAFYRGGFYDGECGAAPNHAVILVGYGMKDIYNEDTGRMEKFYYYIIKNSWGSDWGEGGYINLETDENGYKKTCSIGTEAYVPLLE
Outline: as §1

With `CC[C@H](C)[C@@H](C(=O)O[C@@H](CC(C)C)C(=O)N[C@@H](CC(C)C)C(=O)N[C@@H](C)/C=C/C(=O)N1C(=O)C=C(OC)[C@@H]1C)N(C)C` [Sym4, symplostatin 4] as the molecule, how does the mode of inhibition [1] read?
Its mode of inhibition is “irreversible inhibitor”.

What about the “inhibition of cathepsins B, H, S, and Z” value [2] of the same molecule?
The value was “also inhibited; also recorded: required ten times higher concentrations (i.e., 5 µM) to reach the same inhibition level”.

And the IC50 (FP1 [3])?
Its IC50 is 140 ± 23 nM.

What about the “concentration inhibiting Cy5-DCG-04 labeling of FP2, FP2′, and FP3” value (FP2, FP2′, and FP3) of the same molecule?
The value was 1.5 nM.

What about the “inhibition of DPAP3” value (DPAP3) of the same molecule?
Its value is “neither DPAP1 (Figure 4) nor DPAP3 (Figure S3) is inhibited”.

And the “inhibition of DPAP1” value (DPAP1; competitive ABPP with Cy5-DCG04, Figure 4)?
The value was “neither DPAP1 (Figure 4) nor DPAP3 (Figure S3) is inhibited”.

What about the “inhibition of DPAP1” value (DPAP1; living parasites, 1 hr, at 1 µM) of the same molecule?
Its value is “did not inhibit”.

And the “competition of RhSym4 labeling” value [4]?
Its value is “sensitive to preincubation”.

What about the “concentration inhibiting Cy5-DCG-04 labeling of FP1” value (FP1 [5]) of the same molecule?
The value was greater than 1.6 µM.

And the “concentration causing swollen food vacuole phenotype” value [6]?
The value was 0.1 µM.

What about the “fold higher concentration for parasite killing than for food vacuole defect” value ([7]; EC50 0.7 µM versus 0.1 µM) of the same molecule?
The value was 7 fold.

What about the “fold more potent than Sym4^mmp → Ala (EC50)” value ([7]; replication assay, 75 hr) of the same molecule?
The value was 40 fold.

And the “lysis of red blood cells” value (red blood cells (RBCs))?
Its value is “no lysis”.

And the “inhibition of cathepsin L” value (cathepsin L)?
The value was “inhibit; also recorded: inhibits a large portion”.

And the “inhibition of the proteasome” value (proteasome)?
Its value is “did not inhibit; also recorded: does not inhibit”.

What about the mode of inhibition [8] of the same molecule?
The mode of inhibition was “irreversible inhibitor”.
